Publication PMC7312786 (Biochemistry, 2018)
Where two headings read alike, the source gives them in different places.

Assays:
[1] = test system: HAP-1 cells (hpol η-proficient, parental); assay: Cell viability; format: cell-based, human; conditions: read-out: EC50 of CDDP, cell viability, parental HAP-1
Procedure, shortened: (§1)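 HAP-1 parental or CRISPR hpol η-null cells in IMDM with 10% FBS and 1% antibiotic/antimycotic, passage 8–10, seeded 5000 cells/well. Next day: CDDP 0–100 μM alone or with 0.1 or 1 μM test compound, 48 h. Cells washed twice in DPBS, then 2 μM Calcein-AM for 30 min at 25 °C; fluorescence ex 490/em 520 nm. Viability as % of untreated. […] Combination index by Chou–Talalay.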

[2] = test system: hpol η-deficient HAP-1 cells; assay: Cell viability; format: cell-based, human
Procedure, shortened: as §1

[3] = test system: γH2AX in hpol η-proficient HAP-1 cells; assay: γH2AX immunoblotting, hpol η-proficient HAP-1 cells; format: cell-based, human; conditions: CDDP alone (0.5 μM)
Procedure, shortened: (§2)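 HAP-1 cells treated with DMSO or 0.5 μM CDDP combined with 0.1 or 1 μM test compound. Pellets lysed at 4 °C in HEPES pH 7.5/Triton X-100 buffer with phosphatase and protease inhibitors. 30–40 μg protein run on 4–20% SDS-PAGE, transferred to nitrocellulose. Probed with anti-γH2AX (S139) 1:1500 and HRP anti-rabbit 1:4000; β-actin loading control; chemiluminescence. Bands normalized to β-actin, relative to DMSO; three biological replicates; t test.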

[4] = test system: γH2AX in hpol η-deficient HAP-1 cells; assay: γH2AX immunoblotting, hpol η-deficient HAP-1 cells; format: cell-based, human; conditions: CDDP (0.5 μM)
Procedure, shortened: as §2

pol binding to DNA = conditions: cited from earlier work
hpol η = target: T1, hpol η (Homo sapiens, UniProt Q9Y253); conditions: cited from earlier work
T1 sequence (Q9Y253 1-437): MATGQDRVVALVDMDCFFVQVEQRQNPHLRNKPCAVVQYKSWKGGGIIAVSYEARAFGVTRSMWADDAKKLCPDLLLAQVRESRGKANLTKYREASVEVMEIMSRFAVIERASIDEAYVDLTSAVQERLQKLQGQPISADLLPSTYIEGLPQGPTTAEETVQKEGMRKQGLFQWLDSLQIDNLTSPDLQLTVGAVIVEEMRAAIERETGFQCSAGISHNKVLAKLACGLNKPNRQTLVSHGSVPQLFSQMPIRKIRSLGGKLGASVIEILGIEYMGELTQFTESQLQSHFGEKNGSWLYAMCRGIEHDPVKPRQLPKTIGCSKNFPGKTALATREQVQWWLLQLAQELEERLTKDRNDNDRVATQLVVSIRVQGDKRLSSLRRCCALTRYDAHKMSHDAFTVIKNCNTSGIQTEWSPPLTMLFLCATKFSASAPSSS

Compound: N.N.[Cl][Pt][Cl] [CDDP, cis-diamminedichloroplatinum(II), reference compound]
- EC50 ([1]; CDDP + 0.1 μM PNR-7-02): 140 nM
- EC50 ([1]; CDDP + 1 μM PNR-7-02): 120 nM
- Reduction of CDDP EC50 by loss of hpol η ([2]; hpol η-deficient versus parental HAP-1): ~ 3 fold
- EC50 ([2]; read-out: EC50 of CDDP, cell viability, hpol η-deficient HAP-1, CDDP alone): 100 nM
- Amount of μH2AX [3]: did not change substantially
- Increase of μH2AX [4]: ~ 5 fold

Compound: CCOc1nc2cccc(C(=O)OC(C)OC(=O)OC3CCCCC3)c2n1Cc1ccc(-c2ccccc2-c2nnn[nH]2)cc1 (stereo not shown) [candesartan cilexetil]
- Impact on pol binding to DNA (pol binding to DNA): negligible impact

Compound: CC(C)c1ccc2c(c1)c(SC(C)(C)C)c(CC(C)(C)C(=O)O)n2Cc1ccc(Cl)cc1 [MK-886]
- Impact on pol binding to DNA (pol binding to DNA): negligible impact

Compound: O=C1NC(=S)NC(=O)C1=Cc1cn(C(=O)c2ccccc2Br)c2ccc(Cl)cc12 [PNR-3-51, 5-((1-(2-bromobenzoyl)-5-chloro-1H-indol-3-yl)methylene)-2-thioxodihydropyrimidine-4,6(1H,5H)-dione]
- Specificity for hpol η over other pols (hpol η; over other TLS and DNA repair pols): less than 2 fold
- IC50 (hpol η; read-out: IC50 against hpol η, previous publication): ~30 µM
